Assay outcomes: PubChem, several laboratories
CaV13 FRET inh = Primary screen for inhibitors of IQ motif and Ca2+-dependent inactivation inhibitor domain binding in CACNA1D, Förster resonance energy transfer in living cells, …. AID 743397. inhibition, % at 12.3 µM. 0.098% of 340,000 active. HEK cells, CFP/YFP FRET ICDI-IQ, plate reader, 10 min; percent FRET-ratio fall versus neutral wells;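 active means mean replicate inhibition of at least 30% and at least 1% of replicates passing that level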;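 further: 0% = median of the neutral control wells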
GSIS activator = primary screen for activators of insulin secretion dependent on glucose, INS-1E cells, GLuc reporter luminescence; 0.61% of 370,000 active; activation, % at 16.6 µM; INS-1E GLuc reporter insulin secretion, 2-3 h;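 active means lowest replicate activation of at least 40%, so every replicate reaches that level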;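 further: 0% = median of neutral control wells and 100% = median of IBMX positive control wells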
GAA850 FXN act = activators of GAA850 frataxin (FXN) promoter | activation, % at 6 µM | HEK293 lucGAA850 FXN promoter luciferase reporter, 24 h; percent of 10 µM SAHA response | 0.56% of 360,000 active | AID 540364;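 active means activation above the average of all compounds screened plus 3 SD, cutoff fixed separately per campaign, cut at about 7.5% in these data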;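 further: 0% = DMSO wells and 100% = 10 µM SAHA wells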
Xi reactivation = activators of X-chromosome reactivation in mouse fibroblasts; XiGFP mouse fibroblasts, % GFP-positive cells imaging, 3 d; cells co-treated with 5-aza-dC sensitizer; scaled so ellipticine positive control = 100%; activation, % at 7.58 µM; 0.055% of 360,000 active; AID 743238;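 active means mean normalized replicate activation at least 10% and every replicate at or above 10%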;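 further: 0% = median of on-plate neutral control wells and 100% = ellipticine 6 µM median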
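System: 68-5-11 XiGFP fibroblast line | Buffer or medium: DMEM containing 5-aza-dC | Compound: Single point | Times: Compounds 3 days, fix/stain 15 min at room temperature | Benchmarks: Positive control ellipticine, 6 µM final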
* marks the source's active call; other numbers are inactive results; nt = no result given; ! = a repeat was not active. Shown are actives, neighbours in structure and some others; about 1% of the full set was active somewhere.

SMILES	CaV13 FRET inh	GSIS activator	GAA850 FXN act	Xi reactivation
c1cn2cc(-c3ccc(CN4CCOCC4)cc3)ccc2n1	-5	55*	3	0
CN1C(=S)N(c2ccccc2)C(=O)/C1=C/c1cccs1	-5	68*	2	0
Cc1ccc(CNC(=O)CN2NS(=O)(=O)c3ccccc3C2=O)cc1	-17	0	0	0
C=C1C(=O)O[C@H]2[C@H]1[C@@H](O)CC(=C)[C@@H]1CC(=O)[C@@H](C)[C@H]21	nt	nt	9.3*	nt
CCCCOC(=O)c1cc(=O)[nH]c2ccc(C)cc12	-9	1	0	0
COc1cccc(NC(=O)N2C[C@H](O)COC[C@@H]3O[C@@H](CC(=O)NC4CCC4)CC[C@H]32)c1	nt	12	nt	0
Fc1ccccc1-c1ccc(C2[C@@H]3CN(Cc4ccccc4)C[C@H]2N3)cc1 (some centres not stated)	nt	47*!	nt	0
O=C(CC(F)(F)F)N1C[C@H]2[C@@H](c3ccccc31)[C@@H](CO)N2C(=O)Cc1cccnc1	nt	-7	nt	0
CCCCc1c(Cc2ccccc2)ncn1CCc1ccccc1OC	-6	174*	nt	0
Cc1cc2oc(=O)cc(CN3CCOCC3)c2c(C)c1Cl	-17	41*	1	0
C[C@H]1CN([C@@H](C)CO)C(=O)c2cc(-c3ccc(C#N)cc3)cnc2O[C@@H]1CN(C)C(=O)c1ccccc1	nt	2	nt	0
OCCN1CNC(=S)NC1	-20	4	-2	0
COc1ccc(/C=C/C(=O)Oc2ccc(C)c(C)c2)cc1OC	-4	-15	4	0
O=C(c1ccccc1)N(C(=O)c1ccccc1)N1CCCC1	-9	45*	1	0
CC(NC(=O)COC(=O)c1ccccc1O)c1ccccc1 (configuration not stated)	-5	13	1	0
COC(=O)c1sc(NC(=O)/C=C/c2ccc(C)cc2)nc1C	-5	67*	2	1
COc1ccc2c(c1)[C@@]1(OCCC=C[C@H]1C)C(=O)N2CC1CC1	-5	53*	nt	0
Cn1c(=O)c(NCCO)c2c3c(cccc31)C(=O)c1ccccc1-2	nt	-5	0	nt
Nc1ncnc2c1nc(Sc1ccc(Cl)cc1)n2[C@@H]1O[C@@H]2COP(=O)(O)O[C@H]2[C@H]1O	-6	64*	3	0
Cc1ccc(C(=O)N/C(=C/c2ccc(-c3ccc([N+](=O)[O-])cc3)o2)C(=O)NCCCN(C)C)cc1	-116	nt	-1	62*
COc1ccc(CCN(C)C(=O)CCNS(=O)(=O)c2ccccc2C(F)(F)F)cc1OC	-3	41*	0	0
C[C@H](CO)N1C[C@H](C)[C@@H](CN(C)C(=O)NC2CCCCC2)Oc2c(NC(=O)Cn3cnnn3)cccc2C1=O	nt	26	nt	0
CN1C[C@@H]2[C@H](c3ccccc31)[C@@H](CO)N2Cc1ccccc1	nt	1	nt	0
O=C(Nc1ccc2c(c1)OCO2)c1nn(-c2ccccc2)c(=O)c2ccccc12	-5	-2	-2	nt
Cc1ccc(-c2nc3ccccc3[nH]2)cn1	-1	1	3	0
SMILES	CaV13 FRET inh	GSIS activator	GAA850 FXN act	Xi reactivation
COc1ccccc1C(=O)Nc1ccc2c(c1)C(=O)N(C)[C@@H]1CC[C@@H](CC(=O)NCc3ccc(Cl)c(Cl)c3)O[C@@H]1CO2	nt	-4	nt	0
CCOC(=O)C1=C(COC(=O)/C=C/c2ccc(OCC)c(OC)c2)NC(=O)NC1C (configuration not stated)	-6	90*	3	0
C[C@@H]1CN([C@@H](C)CO)C(=O)Cc2cc(NC(=O)Nc3ccccc3)ccc2O[C@H]1CN(C)C(=O)Nc1cccc2ccccc12	nt	2	nt	-1
CC(=O)N1[C@H](CO)[C@H](c2ccc(-c3ccccc3)cc2)[C@@H]1CNC(=O)C1CC1	nt	-8	nt	0
N#CC(C#N)=C1C=CC=CN1/C(=C\c1ccccc1)C(=O)c1cccs1	63*	4	1	0
Cc1cccc(S(=O)(=O)N2CCCCN3[C@H](CO)[C@H](c4ccc(C#CC(C)C)cc4)[C@H]3C2)c1	nt	-19	nt	0
Cn1c(=O)c2[nH]c(-c3ccc(S(=O)(=O)O)cc3)nc2n(C)c1=O	-7	5	-1	23*
COCCNC(=O)CCCn1c(=O)c2ccccc2n(Cc2ccccc2C#N)c1=O	-20	54*	-1	0
Cc1cc(=O)[nH]c2nnc(SCC(=O)N3CC(C)OC(C)C3)n12 (configuration not stated)	-7	3	0	0
C[C@@H]1CCCCO[C@@H](CN(C)C(=O)c2ccccc2)[C@@H](C)CN([C@@H](C)CO)C(=O)c2cc(NS(=O)(=O)c3ccc(F)cc3)ccc2O1	nt	-4	nt	0
Fc1ccc(-c2nc3ccccn3c2NCc2ccc3c(c2)OCO3)cc1	49*	12	2	0
CNC[C@H]1Oc2ncc(C3=CCCC3)cc2C(=O)N([C@@H](C)CO)C[C@H]1C	nt	-4	nt	-1
CCCNC(=O)Nc1ccc2c(c1)C(=O)N(C)[C@H]1CC[C@@H](CC(=O)NCC3CCCCC3)O[C@H]1CO2	nt	-13	nt	0
Cc1ccc(OCC(=O)NC(C)c2ccccc2)cc1 (configuration not stated)	-22	47*	1	0
CCOc1ccc(S(=O)(=O)N2CCOCC2)cc1NC(=O)C1=COCCO1	-6	41*	1	0
O=c1[nH]c(=O)c2nc(-c3ccc(Cl)cc3)cnc2[nH]1	100*	8	0	0
OCC(CCc1c[nH]c2ccccc12)c1c[nH]c2ccccc12 (configuration not stated)	-4	-7	nt	0
CCOc1ccc(N2C(=O)CC(S/C(N)=N/N=C/c3cccs3)C2=O)cc1 (configuration not stated)	-3	54*	-3	0
Nc1c2c3c(sc2nc(=O)n1N)CCCC3	-4	8	1	0
C[C@H](CO)N1C[C@H](C)[C@@H](CN(C)Cc2ccc(C(=O)O)cc2)Oc2c(NC(=O)CCC(F)(F)F)cccc2C1=O	nt	12	nt	0
CCCCCCn1c(O)c(/C=C2\C=NN=C2c2ccccc2)sc1=S	-3	164*	3	0
O=C(Nc1cc(F)ccc1F)N1C[C@@H]2[C@H](c3ccccc31)[C@H](CO)N2C(=O)c1ccccc1	nt	8	nt	0
COc1ccc(C(=O)/C=C2\NCCc3cc(OC)c(OC)cc32)cc1OC	-5	27	4	0
CCN(CC)c1ccc2cc(C(N)=O)c(=O)oc2c1	33*	-59	4	nt
CCCCCCSc1cc(-c2nc3cc(C)ccn3c2NCCCC)ccc1OC	78*!	5	2	0
COC(=O)C1=C(C)NC(c2c(O)ccc3ccccc23)C(C(=O)OC)=C1C (configuration not stated)	-5	53*	3	0
Cc1nn(-c2ccccc2)c2nc(C(F)F)cc(C(F)F)c12	-2	70*	4	0
CC(C)(C)C1=CC(=O)C(=O)C(C(C)(C)C)=C1	nt	nt	11*	nt
